WT yeast gro inh = growth inhibition of WT strain, primary screen, mitochondrial fusion inhibitor project, WT and mutant strains, chemical genetic. inhibition, % at 10 µM. mitochondrial fusion phenotypic screen. 2.1% of 190,000 active; in the data active = inhibition above about 58%; tested in S. cerevisiae
Lmaj promast = Leishmania major promastigote growth inhibition, primary screen; 9% of 200,000 active; Leishmania major promastigotes, resazurin fluorescence viability; inhibition, % at 10 µM; in the data active = inhibition above about 50%;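 note: promastigotes grown with compound for 44 hours at 28 °C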
PMI activator = activators of human PMI, primary screen, biochemical, fluorescence intensity, near-Km mannose 6-phosphate; purified human PMI, coupled resazurin fluorescence, 20 min; hits give high values; 1 = vehicle control, 0 substrate-free wells; Mannose-6-phosphate isomerase (Homo sapiens), P34949; AID 1214, 2008; activation factor at 20 µM; 0.005% of 190,000 active;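 active = activation factor of 2 or more at 20 µM, relative to plate controls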
Target sequence (P34949 whole entry, looked up): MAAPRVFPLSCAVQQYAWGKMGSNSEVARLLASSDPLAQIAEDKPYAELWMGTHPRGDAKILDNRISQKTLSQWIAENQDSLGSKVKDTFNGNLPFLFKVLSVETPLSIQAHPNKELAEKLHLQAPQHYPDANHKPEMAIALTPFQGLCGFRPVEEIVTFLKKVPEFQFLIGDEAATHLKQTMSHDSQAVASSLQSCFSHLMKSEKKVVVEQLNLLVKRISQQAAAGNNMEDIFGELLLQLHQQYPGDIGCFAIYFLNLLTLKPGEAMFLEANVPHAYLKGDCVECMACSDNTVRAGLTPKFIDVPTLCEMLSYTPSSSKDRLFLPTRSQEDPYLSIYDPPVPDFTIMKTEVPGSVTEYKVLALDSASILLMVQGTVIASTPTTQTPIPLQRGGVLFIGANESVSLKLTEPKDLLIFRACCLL
Diaph act CS = compounds boosting diaphorase resazurin reduction – biochemical, uHTS, resorufin fluorescence, counter-screen for diaphorase-coupled primary assays, primary screen; Diaphorase/resazurin coupled assay, 16 min; hits give high values; 1 = vehicle wells, 0 = NADH-free wells; activation factor at 20 µM; 0.005% of 190,000 active; AID 1229, 2008;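 active = diaphorase activity raised at least twofold by the compound at 20 µM; inactive = activation factor below 2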
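Measured by – red resorufin fluorescence at 544/590 nm excitation/emission · Test system – Clostridium kluyveri diaphorase, purified enzyme · Incubation – reaction time 16 min, room temperature · Buffer or medium – 50 mM HEPES pH 7.4 with 4.542 mM MgCl2, 0.005% Tween 20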
PMI act satM6P = human PMI activators, high substrate, primary screen, biochemical, fluorescence intensity, near-saturating mannose 6-phosphate; activation factor at 20 µM; coupled PMI enzyme assay, resazurin fluorescence, 20 min; hits give high values; 1 = untreated enzyme, 0 = substrate-free blank; 0.34% of 190,000 active; Mannose-6-phosphate isomerase (Homo sapiens), P34949;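 active = activation factor of 2 or more at 20 µM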
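Material: human phosphomannose isomerase with PGI, G6PDH, diaphorase coupling enzymes. Quantity: 15 ng/mL PMI. Medium: HEPES pH 7.4 buffer with MgCl2 and Tween-20. Reagent: Near-saturating mannose-6-phosphate, 1.0 mM. Compound: 20 µM single dose. Times: enzyme reaction with compound 20 min at room temperature. Detection: resorufin fluorescence at Ex 544/Em 590 nm.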
A number is an active result; i = inactive; nt = no result shown. Only some compounds are listed: those with a hit (about 10% of all), similar ones and a draw of the others.

SMILES	WT yeast gro inh	Lmaj promast	PMI activator	Diaph act CS	PMI act satM6P
C=CCc1c(C)nc(-c2ccccc2)nc1N/N=C/c1ccncc1	i	68	i	i	i
CN(C)CCCCCCCCCCC(=O)/C=N/O	nt	99	nt	nt	nt
Cc1cccn2c(Nc3ccccc3)c(-c3ccccn3)nc12	i	i	i	i	i
C/C(=N\N=C(/N)SC1CC(=O)N(c2cccc(Cl)c2)C1=O)c1cccs1 (centres undefined)	94.2	i	i	i	i
S=C(NCCc1ccccc1)N/N=C/c1ccccc1Cl	63.6	i	i	i	i
CC(O)CN=c1cc(-c2ccccc2)oc2ccc(Cl)cc12 (centres undefined)	i	i	i	i	i
COc1cccc(C(=O)NCC(c2cccnc2)N2CCN(c3ccccc3OC)CC2)c1 (centres undefined)	i	88.3	nt	nt	nt
Cn1c(NCCCN2CCOCC2)nc2c1c(=O)n(Cc1ccc(Cl)c(Cl)c1)c(=O)n2C	i	98.8	i	i	i
O=c1c2cc(NC(=S)NC3CCN(Cc4ccccc4)CC3)ccc2nc2n1CCCCC2	i	54.3	i	i	i
CCOC(=O)c1sc(NC(=O)CCN2CCN(CC)CC2)c(C(=O)OCC)c1C	i	99.8	i	i	i
COc1ccc(C2=CC(=O)CC(c3ccccc3)C2)cc1 (centres undefined)	i	59	i	i	i
C(=N\Nc1ccccc1)/c1ccc(N2CCOCC2)cc1	i	i	i	i	2.2
CCOC(=O)/C=C/C(=O)OCC(=O)NCc1ccccc1	i	54.8	i	i	i
CC1CCN(CCCNC(=O)c2cc3sccc3n2C)CC1	i	91.8	i	i	i
COc1ccc(Oc2ccc(S(=O)(=O)N3CCCCC3)cc2S(=O)(=O)N2CCCCC2)cc1	i	nt	nt	nt	nt
CCC(C(=O)OC)n1c(-c2ccccc2)nc2ccccc2c1=O (centres undefined)	60	i	i	i	i
CCOc1ccc2nc(C)cc(Nc3ccc(N4CCOCC4)cc3)c2c1	i	63.6	i	i	i
COc1ccc(C(=O)N2CCC(c3ccccc3)CC2)c(OC)c1OC	i	i	i	i	i
CCc1cccc(C)c1NC(=S)NCC(c1cccnc1)N1CCOCC1 (centres undefined)	i	i	i	i	i
O=C(CSc1nnc(-c2c[nH]c3ccccc23)o1)N(Cc1ccccc1)c1ccc(F)cc1	59	64	i	i	i
S=C(NCC1CCCCC1)Nc1ccc(Oc2ccccc2)cc1	77	90	i	i	i
Cc1ccc(CNC(=O)CSc2nc3ccccc3c(=O)n2CCCO)cc1	i	i	i	i	i
NC(=O)Cn1nc([N+](=O)[O-])nc1Oc1ccccc1F	i	i	i	i	i
CC(C)OC(=O)c1c(N)n(CCCN2CCOCC2)c2nc3ccccc3nc12	i	i	i	i	i
Cc1ccc(C(=O)Nc2ccc(C(=O)N3CCCCC3)cc2)cc1	i	i	i	i	i
SMILES	WT yeast gro inh	Lmaj promast	PMI activator	Diaph act CS	PMI act satM6P
CCN(CC)S(=O)(=O)c1ccc(OC)c(NC(=O)Cc2cccs2)c1	i	i	i	i	i
O=C(/C=C/c1ccc(O)cc1)c1ccc(NC2=C(N3CCCCC3)C(=O)c3ccccc3C2=O)cc1	i	98.8	i	i	i
Cc1ccc(NC(=O)c2cc(-c3ccccc3)nn2-c2ccccc2)c(Br)c1	64.6	68.8	i	i	i
Cc1cccc(OCc2n[nH]c(=S)n2-c2ccccc2)c1	i	i	i	i	i
Clc1ccc(OCCn2cnc3ccccc32)c(Cl)c1	68	i	i	i	i
Nc1c(C(=O)NCCN2CCOCC2)c2nc3ccccc3nc2n1CCc1ccccc1	i	70	i	i	i
COc1ccc(-n2c(COc3cccc4ccccc34)nnc2SCC(=O)NCc2ccco2)cc1	i	98.4	i	i	i
O=C(N/N=C/c1ccc(-c2ccccc2[N+](=O)[O-])o1)c1cccnc1	i	95	i	i	i
Cc1ccc(C(=O)COC(=O)C2CC(=O)N(c3nc(-c4ccccc4)cs3)C2)cc1 (centres undefined)	i	i	i	i	i
CC(C)c1ccc2nc3sc(C(=O)N4CCc5ccccc5C4)c(N)c3cc2c1	i	i	i	i	i
CCOc1ccc(/C=C/C(=O)CCC(=O)O)cc1	i	i	i	i	i
Cc1cccc(C)c1NC(=O)C(C)c1ccc(-c2ccccc2)c(F)c1 (centres undefined)	i	99.8	i	i	i
Cc1ccc(-n2cccc2/C=C2/C(=N)N3C(=NC2=O)SN=C3S(C)(=O)=O)cc1Cl	i	i	i	i	i
Nc1nc2n(n1)C(c1cccc(Cl)c1)CC(c1ccc(F)cc1)N2 (centres undefined)	i	i	i	i	i
O=C(CNC(=S)N(Cc1ccccc1)Cc1cccs1)NCc1ccc(F)cc1	61	i	i	i	i
COc1ccc(CCNC(=O)Cn2c(=O)n(-c3ccc(F)cc3)c(=O)c3sccc32)cc1OC	i	i	i	i	i
Cc1ccc(/C=C/C(=O)OCC(=O)NC(C)C)o1	i	i	i	i	i
Nc1ccc(O)cc1C(=O)OCC(=O)c1ccc(C2CCCCC2)cc1	i	60	i	i	i
O=C(N/N=C/c1cc(Br)ccc1O)c1ccccc1Cl	i	98.2	i	i	i
COc1cc(OC)cc(C(=O)NC(C)c2ccc(Br)cc2)c1 (centres undefined)	i	i	i	i	i
CCN1C(=O)C(C)S/C1=N\S(=O)(=O)c1ccc(Cl)s1 (centres undefined)	i	i	i	i	i
Cn1c(SCc2ccc([N+](=O)[O-])cc2)nnc1-c1cccnc1	i	i	i	i	i
CC(C)(C)NC(=O)COc1ccc(CNCCc2ccccc2)cc1	i	86.7	i	i	i
COc1cc2c(cc1NC(=O)c1cccc(S(=O)(=O)N(C)C)c1)oc1ccccc12	i	i	i	i	i
CCOc1ncccc1C(=O)NCc1ccccc1	i	54	i	i	i
O=C(COc1ccccc1)NC(=S)Nc1cccc(NC(=O)c2ccccc2Cl)c1	i	i	i	i	i
Cc1ccc(N(C)C(=O)N2CCN(S(=O)(=O)c3ccc(C)c(C)c3)CC2)cc1	i	i	i	i	i
O=C(COC(=O)CCCN1C(=O)c2cccc3cccc(c23)C1=O)Nc1cccc(C(F)(F)F)c1	i	i	i	i	i
Cc1nc([N+](=O)[O-])c(Br)n1Cc1ccc(Cl)c(Cl)c1	i	100	i	i	i
Cc1ccc(C)c2nc(N3CCCC3)c(C#N)cc12	i	i	i	i	2
